Only some compounds are listed: those with a hit (about 3.4% of all), similar ones and a draw of the others.
SIRT5 block = inhibitors of human sirtuin-5 desuccinylase; Q9NXA8; Purified SirT5, succinyl-peptide AMC, trypsin-coupled fluorescence; inhibition, % at 15 µM; hit rate 1.1% among 330,000; in the data active = inhibition above about 15%
Target sequence (Q9NXA8 whole entry, looked up): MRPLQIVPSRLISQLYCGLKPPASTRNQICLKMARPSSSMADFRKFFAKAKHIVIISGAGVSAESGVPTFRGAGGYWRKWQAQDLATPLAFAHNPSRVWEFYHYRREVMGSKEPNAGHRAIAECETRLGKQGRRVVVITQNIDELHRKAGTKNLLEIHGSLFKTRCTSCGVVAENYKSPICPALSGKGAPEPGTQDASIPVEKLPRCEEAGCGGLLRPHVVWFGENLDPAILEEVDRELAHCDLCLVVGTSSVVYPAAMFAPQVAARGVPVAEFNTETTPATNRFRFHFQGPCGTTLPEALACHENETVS
S100A4 MyoIIA = inhibitors of human S100A4 binding to myosin IIA peptide. P26447. S100A4/TAMRA-MyoIIA peptide fluorescence polarization. inhibition, % at 10.7 µM. hit rate 0.14% among 360,000. AID 652163;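 active = mean inhibition of at least 70% across replicates, with every replicate also reaching that level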
Target sequence (P26447 whole entry, looked up): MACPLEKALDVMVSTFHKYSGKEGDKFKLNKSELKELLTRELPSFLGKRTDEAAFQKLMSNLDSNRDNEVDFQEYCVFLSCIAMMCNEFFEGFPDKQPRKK
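Assay system: human S100A4 monomer with TAMRA-labelled myosin IIA peptide / Buffer or medium: Calcium-containing HEPES buffer, pH 7.2 / Reagent: TAMRA-labelled myosin IIA heavy-chain peptide probe, 5 nM / Compound: one dose per compound / Timing: polarization read 5 min after assay mix addition, stable 5–60 min / Benchmarks: neutral control DMSO, positive control TFP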
E-selectin induc = E-selectin induction on HUVECs | P16581 | HUVEC E-selectin immunofluorescence imaging; normalized: neutral wells 0, TNF-alpha wells 100 | activation, % at 7.58 µM | hit rate 0.37% among 260,000;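 active = mean E-selectin-positive cell signal at least 10% of the positive control, reached in at least 60% of replicates, without over 20% cell loss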
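Read-out basis: % PE-positive cells; Test system: HUVEC primary endothelial cells; Technique: immunofluorescence imaging; Dosing: single-point compound dose.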
AF4-AF9 inh = inhibitors of human MLL-AF4/AF9 interaction. P42568. AlphaScreen, biotin-AF4 peptide binding to FLAG-AF9. inhibition, % at 10 µM. hit rate 0.47% among 350,000. AID 651704;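 active = every replicate reaching a set inhibition limit, whatever the replicate mean, cut at about 25% in these data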
ERAP1 inh = ERAP1 (human) enzyme inhibition. recombinant ERAP1, Leu-AMC fluorescence, 60 min. AID 652197. hit rate 0.15% among 340,000. inhibition, % at 10.7 µM;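 active = mean replicate inhibition of at least 30%, or all replicates individually reaching that 30% level; inactive = mean below 30% and not every replicate reaching it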
Ecoli rRNA inh = selective bacterial rRNA inhibition in E. coli | hit rate 1.6% among 350,000 | E. coli WT GFP vs humanized-ribosome RFP mutants, fluorescence, 24 h; stronger effect = lower value; DMSO median 0, no signal -100 | GFP signal change (wild-type ribosome), % (test concentration not listed);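 active = significant combined selectivity score with lowered wild-type GFP, culture density cut under 30%, mutant RFP and density less affected; inactive = any of these conditions unmet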
Each line names hits and unclear results; the compound was inactive in the other large screens; ! = a repeat was not active.

COc1ccc(NC(=O)Nc2ccc3c(c2)C(=O)N([C@H](C)CO)C[C@@H](C)[C@@H](CN(C)Cc2ccccc2)OCCCC[C@H](C)O3)cc1	SIRT5 block 21.4
C=CC[N+]1(CC#Cc2ccccc2)CCCC1	none (no result: E-selectin induc)
ClCC1CSC(=NC23CC4CC(CC(C4)C2)C3)O1 (centres undefined)	SIRT5 block 16.8
COC(=O)c1cc(S(=O)(=O)N(C)C2CCCCC2)oc1C	Ecoli rRNA inh -26.6
CCOC(=O)C1=CCN(S(=O)(=O)c2ccc(C)cc2)C1c1ccc(C)cc1 (centres undefined)	none
O=S(=O)(c1ccccc1)c1nc(-c2ccco2)oc1Nc1ccccc1	none (no result: Ecoli rRNA inh)
Cc1noc(C)c1COc1ccccc1C(=O)N1CCN(S(=O)(=O)c2ccc(F)c(F)c2)CC1	E-selectin induc 94
CCC(C)(C)n1nnnc1C(c1cccnc1)N1CCC(Cc2ccccc2)CC1 (centres undefined)	Ecoli rRNA inh -33
CCc1cccc(CC)c1NC(=O)COC(=O)Cc1ccsc1	none
COc1cccc(-c2ccc([C@H]3[C@@H](CO)N4CCCCN(C(=O)c5ccc(F)cc5)C[C@H]34)cc2)c1	none
CC(=O)N1CCCCN2[C@H](C1)[C@H](c1ccc(-c3cccc(C(=O)N(C)C)c3)cc1)[C@@H]2CO	none
O=C(Cc1cccc(NC(=O)C2CCCN(C(=O)CCc3ccccc3)C2)c1)Nc1cccc(C(=O)N2CCCCC2)c1 (centres undefined)	Ecoli rRNA inh -18.0 (no result: SIRT5 block)
COc1ccc(CN(C)C[C@H]2OCCCC[C@@H](C)Oc3ccc(NC(=O)Nc4ccc(C(F)(F)F)cc4)cc3C(=O)N([C@H](C)CO)C[C@H]2C)cc1	none (no result: E-selectin induc)
O=C(NC1CCC1)[C@@H]1[C@@H](CO)[C@@H]2Cn3c(cccc3=O)[C@@H]2N1CC1CCOCC1	none
COc1ccc(S(=O)(=O)N[C@H]2C=C[C@H](CC(=O)N3CCc4ccccc4C3)O[C@@H]2CO)cc1	none
CN1c2ccc(-c3ccc(C#N)cc3)cc2[C@@H]2[C@@H](CCN2C(=O)Nc2cccc(F)c2)[C@@H]1CO	none
C[C@@H]1CN([C@H](C)CO)C(=O)c2cc(NS(=O)(=O)c3cccs3)ccc2O[C@@H]1CN(C)S(=O)(=O)c1cn(C)cn1	none
CCOC(=O)C(Cc1ccc(O)c([N+](=O)[O-])c1)N1C(=O)c2ccccc2C1=O (centres undefined)	Ecoli rRNA inh -25.4
CC(C)NC(=O)Nc1ccc2c(c1)CC(=O)N([C@@H](C)CO)C[C@@H](C)[C@@H](CN(C)Cc1ccc(C(=O)O)cc1)O2	none
CCCCCCCCOC(=O)C[N+](C)(C)C/C=C(/C)Cl	Ecoli rRNA inh -35 (no result: E-selectin induc)
Cc1nc(SCc2ccc(O)c([N+](=O)[O-])c2)c([N+](=O)[O-])[nH]1	ERAP1 inh 55
CCCc1nc(SCC(=O)N2CCc3ccccc3C2)c2ccccc2n1	Ecoli rRNA inh -27 (no result: E-selectin induc)
CC1CN(C(=O)COC(=O)c2cccc(S(=O)(=O)N3CCc4ccccc43)c2)CC(C)O1 (centres undefined)	none
CC(C)NC(=O)Nc1ccc2c(c1)CC(=O)N([C@H](C)CO)C[C@H](C)[C@@H](CN(C)Cc1ccc(C(=O)O)cc1)O2	E-selectin induc 39 (no result: ERAP1 inh)
O=C(NCc1cccnc1)c1ccc(COc2ccccc2Br)o1	Ecoli rRNA inh -24 (no result: E-selectin induc)
O=C(O)c1ccc(S(=O)(=O)N(Cc2ccc(F)cc2)C2CCCCC2)cc1	Ecoli rRNA inh -22.2 (no result: E-selectin induc)
Cn1nc(C(F)(F)F)c(-c2ccc(Br)cc2)c1NC(=O)c1cccnc1	Ecoli rRNA inh -44 (no result: AF4-AF9 inh)
OC[C@@H]1[C@@H](c2ccccc2)C2(CN(Cc3nccs3)C2)N1Cc1cccnc1	none
CCS(=O)(=O)N1CC2(CN(Cc3ccc(F)cc3)[C@H](CO)c3c2c2ccc(OC)cc2n3C)C1	none (no result: SIRT5 block, S100A4 MyoIIA, ERAP1 inh)
Cc1ccc(C)c(NC(=O)C2CC(O)CN2C(=O)Oc2ccccc2)c1 (centres undefined)	ERAP1 inh 39 (no result: E-selectin induc)
Cn1cnc(CCNC(=O)C[C@H]2CC[C@@H]3[C@H](COC[C@H](O)CN3C(=O)Nc3ccc(Cl)cc3)O2)c1	Ecoli rRNA inh -21
O=C(CNC(=O)OCc1ccccc1)Nc1ccc(F)cc1	ERAP1 inh 32
O=C(Nc1ccc(C(=O)N2CCCC2)cc1)C1CCCC1	none (no result: SIRT5 block, ERAP1 inh)
COCCNC(=S)N1CCN(c2nc3ccccc3s2)CC1	Ecoli rRNA inh -26.3 (no result: E-selectin induc)
COc1cccc(N2CCN(c3ccc(S(=O)(=O)N4CCN(C)CC4)cc3[N+](=O)[O-])CC2)c1	Ecoli rRNA inh -23.0
CCOc1ccc2oc(C(=O)N(C)CC(=O)Nc3ccc(OCC)c(OCC)c3)c(C)c2c1	Ecoli rRNA inh -28
